Reference: ChEMBL document CHEMBL1125717, “Synthesis and biological evaluation of cyclopropyl analogues of 2-amino-5-phosphonopentanoic acid” (J Med Chem, 1991)

Tests used:
[1] = Compound was tested in vitro for Non N-methyl-D-aspartate glutamate receptor binding using [3H]- -Kainate; parameters: species or system Rattus norvegicus
Procedure, shortened: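 Rat forebrain synaptic membranes (male Sprague–Dawley, 30–45 days old) were treated with 0.04% Triton X-100 for 30 min at 37 °C and washed in 50 mM Tris/acetate pH 7.4. Incubation used 0.5 nM [3H]kainate and graded compound concentrations, with 0.25–0.35 mg/mL membrane, for 60 min at 4 °C. Bound ligand was separated by centrifugation; 0.1 mM kainate defined nonspecific binding. IC50 was derived by logit–log and Ki by Cheng–Prusoff, from ≥3 triplicate experiments.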

Glutamate NMDA receptor [2] = assay: Compound was tested in vitro for N-methyl-D-aspartate glutamate receptor binding using [3H]L-glutamate; assay type: protein-complex assay
Procedure, shortened: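 Rat forebrain synaptic plasma membranes (male Sprague–Dawley, 30–45 days old) were pretreated with 0.04% Triton X-100 for 30 min at 37 °C and washed four times in 50 mM Tris/acetate, pH 7.4. Incubation: 10 nM [3H]-L-glutamate, membranes at 0.25–0.35 mg/mL final, 10 min at 4 °C, then filtration through PEI-treated filters. Nonspecific binding: 0.1 mM L-glutamate. IC50 by logit–log; Ki by Cheng–Prusoff. Mean ± SEM, ≥3 experiments in triplicate.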

Glutamate NMDA receptor [3] = assay: Compound was tested in vitro for its inhibitory activity against N-methyl-D-aspartate glutamate receptor using [3H]MK-801; assay type: protein-complex assay
Procedure, shortened: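 Functional modulation assay on washed rat synaptic membranes pretreated with 0.04% v/v Triton X-100. Incubated 30 min at 25 °C with 5.0 nM [3H]MK-801, 10.0 nM L-glutamate and graded compound concentrations in 50 mM Tris/acetate, pH 7.4. Filter-bound radioactivity counted by scintillation. Nonspecific binding: 60 μM MK-801. IC50 from logit–log transformation. Mean ± SEM, ≥3 experiments in triplicate.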

[4] = Compound was tested in vitro for Non N-methyl-D-aspartate glutamate receptor binding using [3H]kainate; parameters: species or system Rattus norvegicus
Procedure, shortened: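 Triton X-100-treated (0.04%, 30 min, 37 °C), washed rat forebrain synaptic membranes (male Sprague–Dawley, 30–45 days), 0.25–0.35 mg/mL final in 50 mM Tris/acetate, pH 7.4. Incubated with 0.5 nM [3H]kainate for 60 min at 4 °C; bound ligand separated by centrifugation. Nonspecific binding: 0.1 mM kainate. IC50 by logit–log; Ki by Cheng–Prusoff. Mean ± SEM, ≥3 experiments in triplicate.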

Row | SMILES | Ki [1] [µM] | Ki (Glutamate NMDA receptor [2]) [µM] | IC50 (Glutamate NMDA receptor [3]) [µM] | Ki [4] [µM]
1 | NC(CCCP(=O)(O)O)C(=O)O (centres undefined) | > 100 | 0.42 |  | 
2 | N[C@@]1(C(=O)O)CC1CCP(=O)(O)O (some centres undefined) |  | 26.7 | 18.1 | > 100
3 | N[C@]1(C(=O)O)CC1CCP(=O)(O)O (some centres undefined) |  | 18.7 | 15.2 | > 100
4 | NC(C(=O)O)C1CC1CCP(=O)(O)O (centres undefined) |  | > 50 |  | > 100
5 | N[C@H](C[C@@H]1CC1P(=O)(O)O)C(=O)O (some centres undefined) |  | 1.6 | 2.7 | > 100
6 | NC(C(=O)O)C1CC1CP(=O)(O)O (stereo in doubt; 13a) |  | 18.9 | 22.6 | 
7 | NC(C(=O)O)C1CC1CP(=O)(O)O (stereo in doubt; 13b) |  | 9.5 | 13.3 | > 100
8 | NC(C(=O)O)C1CC1CCCP(=O)(O)O (stereo in doubt; 33c) |  | 12.5 |  | > 100
9 | NC(C(=O)O)C1CC1CCCP(=O)(O)O (stereo in doubt; 33d) |  | > 50 |  | 
10 | O=C(O)[C@@H]1C[C@H](CP(=O)(O)O)CCN1 [SELFOTEL] |  | 0.16 | 0.14 | > 100
